Data on 22 molecules can be found in ChEMBL document CHEMBL1153242, “Novel spiropiperidine-based stearoyl-CoA desaturase-1 inhibitors: Identification of 1'-{6-[5-(pyridin-3-ylmethyl)-1,3,4-oxadiazol-2-yl]pyridazin-3-yl}-5-(trifluoromethyl)-3,4-dihydrospiro[chromene-2,4'-piperidine]” (Bioorg Med Chem Lett, 2010).

pIC50: −log10 of the molar value.

Data set [1] has as its target T1, Stearoyl-CoA desaturase (Homo sapiens, UniProt O00767).
T1 sequence (O00767 whole entry): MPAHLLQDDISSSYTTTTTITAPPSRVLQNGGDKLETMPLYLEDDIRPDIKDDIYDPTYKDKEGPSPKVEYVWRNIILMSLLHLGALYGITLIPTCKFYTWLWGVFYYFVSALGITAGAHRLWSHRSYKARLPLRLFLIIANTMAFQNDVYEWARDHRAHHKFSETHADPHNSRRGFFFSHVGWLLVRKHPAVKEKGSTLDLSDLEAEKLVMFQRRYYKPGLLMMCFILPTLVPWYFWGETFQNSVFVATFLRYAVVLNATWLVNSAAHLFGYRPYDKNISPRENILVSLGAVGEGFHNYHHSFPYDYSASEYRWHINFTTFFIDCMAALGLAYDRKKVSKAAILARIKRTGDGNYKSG
Put plainly: Inhibition of human SCD1 expressed in human 293A cells assessed as conversion of [14C]stearate to [14C]oleate. The data set is classed as cell-based.

Data set [2] in a line: Cmax in C57BL/6J mouse at 20 mg/kg, po. The data set is classed as ADME, organism-based. Further details: dose 20 mg/kg, route oral; call rule not given here. The conditions noted are these: in vivo. A digest of the protocol: (§1)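 Oral dose of 20 mg/kg in PG/Tween (4/1), given by intubation tube to C57BL/6J mice (n = 3). Plasma sampled up to 8 h after dosing and compound levels measured by LC/MS. Values are arithmetic means of at least two experiments.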

The nature of data set [3]: Half life in C57BL/6J mouse at 20 mg/kg, po. Further details: dose 20 mg/kg, route oral. It is filed as ADME, organism-based. The conditions noted are these: in vivo. The essentials: as §1
Data set [4] in a line: Tmax in C57BL/6J mouse at 20 mg/kg, po. The data set is classed as ADME, organism-based. The conditions noted are these: in vivo. The arrangement: dose 20 mg/kg, route oral. The essentials: as §1
The nature of data set [5]: AUC (0 to8 hrs) in C57BL/6J mouse at 20 mg/kg, po. It is filed as ADME, organism-based. The arrangement: time < 8 hr, dose 20 mg/kg, route oral. The conditions noted are these: plasma. A digest of the protocol: as §1
The test system of data set [6] is Mus musculus. Put plainly: (§2) Oral bioavailability in C57BL/6J mouse at 20 mg/kg. The data set is classed as ADME, organism-based. The conditions noted are these: in vivo.
The test system of data set [7] is Mus musculus. Put plainly: In vivo inhibition of SCD1 in non-fat diet-induced oral dosed C57BL/6J mouse liver assessed as conversion of ratio of [14C]oleate to [14C]stearate after 2 to 3 hrs. It is filed as functional. The conditions noted are these: read-out: ID50 (the source's name). The essentials:
(§3)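 C57BL/6J mice on a non-fat diet (n = 2) dosed with inhibitor 2 h or 6 h before [14C]stearate. Mice killed 1 h after the [14C]stearate injection and livers removed. ID50 in mg/kg is the arithmetic mean of at least two experiments.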

Data set [8] concerns Mus musculus. Put plainly: In vivo inhibition of SCD1 in non-fat diet-induced oral dosed C57BL/6J mouse liver assessed as conversion of ratio of [14C]oleate to [14C]stearate after 6 to 7 hrs. The data set is classed as functional. The conditions noted are these: read-out: ID50 (the source's name). The essentials:
as §3

The species named for data set [9] is Mus musculus. Put plainly: Toxicity in C57BL/6J mouse assessed as occurance of abnormilities in eyes. It is filed as organism-based. The conditions noted are these: in vivo. The essentials:
(§4)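 C57BL/6J mice (n = 4) on a non-fat diet received oral doses once daily for 7 days, up to 3 mg/kg. The plasma desaturation index (C18:1/C18:0 ratio) served as the biomarker. Skin and eyes were inspected for abnormalities.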

Data set [10] is filed under the species Mus musculus. Put plainly: Toxicity in C57BL/6J mouse assessed as occurance of abnormilities in skin. The data set is classed as organism-based. The conditions noted are these: in vivo. A digest of the protocol: as §4
Data set [11] concerns Mus musculus. Put plainly: Reduction of desaturation index, ratio of C18:1 N9(cis)oleate to C18:0 streate in serum of low fat diet fed po dosed C57BL/6J mouse administered as single dose for 7 days measured after seventh dose. The conditions noted are these: in the assay text read “non-fat diet” for “low fat diet”. The arrangement: scale not given: the % may be the effect or the level left. The data set is classed as functional. A digest of the protocol: as §4

For data set [12], the target named is Stearoyl-CoA desaturase 1 (Mus musculus) (UniProt P13516). Put plainly: Inhibition of SCD1 in mouse liver assessed as conversion of [14C]stearate to [14C]oleate after 60 mins in S9 microsomal fraction.
Data set [13] deals with Stearoyl-CoA desaturase (Homo sapiens) (UniProt O00767). Put plainly: Inhibition of SCD1 in human 293A cells S9 microsomal fraction assessed as conversion of [14C]stearate to [14C]oleate after 60 mins.
The target of data set [14] is T1, Stearoyl-CoA desaturase. Put plainly: Inhibition of SCD1 in human 293A cell microsomal fraction assessed as conversion of [14C]stearate to [14C]oleate after 60 mins at 0.4 uM.
For data set [15], the system named is Mus musculus. Put plainly: In vivo inhibition of SCD1 in db/db mouse liver assessed as conversion of [14C]stearate to [14C]oleate administered through oral gavage. It is filed as functional. The conditions noted are these: read-out: ID50 (the source's name).
Data set [16] is described as follows: Clearance in C57BL/6J mouse at 5 mg/kg, iv. The data set is classed as ADME, organism-based. The arrangement: dose 5 mg/kg, route intravenous. The conditions noted are these: in vivo. The essentials: (§5)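 Single iv dose of 5 mg/kg in DMA/Tween80/saline (10/10/80), injected into the tail vein of C57BL/6J mice (n = 2). Plasma collected up to 8 h after dosing and compound measured by LC/MS. Values are arithmetic means of at least two experiments.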

Data set [17] can be described thus: Volume of distribution in C57BL/6J mouse at 5 mg/kg, iv. It is filed as ADME, organism-based. Further details: dose 5 mg/kg, route intravenous. The conditions noted are these: in vivo. A digest of the protocol:
as §5

Data set [18] is described as follows: as §2. The conditions noted are these: C57BL/6J, in vivo. It is filed as ADME, organism-based.

In general, pIC50 refers to −log10 of the IC50, conventionally taken in molar units. The term Cmax denotes the highest concentration seen after dosing. The term half-life denotes the time in which the quantity being followed falls by half. As a reminder, the Tmax is the time at which the peak concentration occurs. In general, AUC(0-t) refers to the area under the concentration-time curve up to a stated or last time point. For `FC(F)(F)c1cccc2c1CCC1(CCN(c3ccc(-c4nnc(Cc5cccnc5)o4)nn3)CC1)O2`, the pIC50 at Stearoyl-CoA desaturase [1] was 9.10; in data set [12], 10.22; in data set [13], 10.52. This molecule registered a Cmax in data set [2] of 2600 ng/mL. The molecule further had a half-life in data set [3] of 1.4 h. Besides, the time to peak (Tmax) in data set [4] is 1 h. This molecule also gave an AUC(0-t) at 8 h in data set [5] of 7800 ng·h/mL. Moreover, in the data set on Mus musculus [6], the F result is “Not Active”. Besides, the ED50 in the data set on Mus musculus [7] is 0.5 mg/kg; in the data set with Mus musculus [8], 0.8 mg/kg. The Activity result is “Non-toxic” in the data set listed under Mus musculus [9], “Non-toxic” in the data set listed under Mus musculus [10] and 75% with Mus musculus [11].
On to `FC(F)(F)c1cccc2c1CCC1(CCN(c3ccc(-c4nnc(CCc5cccnc5)o4)nn3)CC1)O2`, for which the pIC50 on Stearoyl-CoA desaturase [1] was 7.46; in data set [12] it was 7.80; in data set [13] it was 8.70.
Turning to `O=C(NCC(O)c1ccccc1)c1ccc(N2CCC3(CC2)Cc2ccccc2CO3)nn1` (stereo not drawn), the figures for the pIC50 (in [12]; at Stearoyl-CoA desaturase [14]) were 7.12 and under 6.40, respectively.
In the case of `O=C(NCC(O)c1ccccc1)c1ccc(N2CCC3(CC2)CC(O)c2c(F)cccc2O3)nn1` (stereo not drawn), the ED50 with Mus musculus [15] turned out to be 7 mg/kg.
As for `Cn1nc(Cc2cccnc2)nc1-c1ccc(N2CCC3(CCc4c(cccc4C(F)(F)F)O3)CC2)nn1`, the results for the pIC50 (on Stearoyl-CoA desaturase [1]; in [12]; in [13]) were 7.42, 7.19 and 8.40, respectively.
As to `O=C(NCC(O)c1ccccc1)c1ccc(N2CCC3(CC2)Oc2ccccc2CC3=O)nn1` (stereo not drawn), in data set [13], the pIC50 is under 5.00.
For the molecule `FC(F)(F)c1cccc2c1CCC1(CCN(c3ccc(-c4nnc(Cc5cccnc5)[nH]4)nn3)CC1)O2`, the values for the pIC50 (at Stearoyl-CoA desaturase [1]; in [12]; in [13]) were 8.40, 9.00 and 9.89, respectively.
For `O=C(NCC(O)c1ccccc1)c1ccc(N2CCC3(CC2)Oc2ccccc2CC3O)nn1` (stereo not drawn), the pIC50 is 6.25 at Stearoyl-CoA desaturase [1], 7.31 in data set [12] and 6.52 in data set [13].
For `O=C(NCC(O)c1cccnc1)c1ccc(N2CCC3(CCc4c(F)ccc(F)c4O3)CC2)nn1` (stereo not drawn), the ED50 with Mus musculus [15] is 5 mg/kg.
For `O=C(NCC(O)c1ccccc1)c1ccc(N2CCC3(CC2)CC(O)c2ccccc2O3)nn1` (stereo not drawn), the ED50 with Mus musculus [15] amounted to 15 mg/kg.
Regarding `O=C(NCC(O)c1cccnc1)c1ccc(N2CCC3(CCc4c(F)cccc4O3)CC2)nn1` (stereo not drawn), the pIC50 on Stearoyl-CoA desaturase [1] is 8.15; in data set [12], 8.22; in data set [13], 7.92. For the same molecule, the ED50 in the data set with Mus musculus [15] amounted to 2 mg/kg.
In the case of `O=C(NCC(O)c1cccnc1)c1ccc(N2CCC3(CCc4c(Cl)cccc4O3)CC2)nn1` (stereo not drawn), the ED50 in the data set with Mus musculus [15] came out at 3 mg/kg.
Consider `Cc1cccc2c1CCC1(CCN(c3ccc(C(=O)NCC(O)c4cccnc4)nn3)CC1)O2` (stereo not drawn), for which the ED50 in the data set with Mus musculus [15] worked out at 4 mg/kg.
In the case of `O=C(NCC(O)c1ccccc1)c1ccc(N2CCC3(CC2)Cc2ccccc2C3=O)nn1` (stereo not drawn), the pIC50 in [13] is 5.70.
Same read-out and setting: the value for `O=C(NCC(O)c1ccccc1)c1ccc(N2CCC3(CC2)CC(O)c2cc(F)ccc2O3)nn1` (stereo not drawn) was under 6.00.
On the same count and under the same terms, the value for `COc1cccc2c1C(O)CC1(CCN(c3ccc(C(=O)NCC(O)c4ccccc4)nn3)CC1)O2` (stereo not drawn) was under 6.00.
As to `O=C(NCC(O)c1ccccc1)c1ccc(N2CCC3(CC2)CC(O)c2ccc(F)cc2O3)nn1` (stereo not drawn), the ED50 with Mus musculus [15] turned out to be 20 mg/kg.
Consider `O=C(NCC(O)c1ccccc1)c1ccc(N2CCC3(C=Cc4ccccc4O3)CC2)nn1` (stereo not drawn), for which the results for the pIC50 in data set [12] and in data set [13] were 7.21 and 6.10, respectively.
Turning to `O=C(NCC(O)c1ccccc1)c1ccc(N2CCC3(CC2)Oc2ccccc2C3=O)nn1` (stereo not drawn), the pIC50 in data set [12] was under 5.00.
In general, clearance refers to the rate of elimination divided by the concentration. One may read the Vd as a proportionality between amount in the body and measured concentration, not a real space. By bioavailability is commonly meant dose-corrected exposure relative to a reference, in per cent. Turning to `O=C(NCC(O)c1cccnc1)c1ccc(N2CCC3(CCc4c(cccc4C(F)(F)F)O3)CC2)nn1` (stereo not drawn), the ED50 in the data set on Mus musculus [15] came to 0.8 mg/kg; in the data set on Mus musculus [7] it was 0.9 mg/kg; in the data set with Mus musculus [8], 2.5 mg/kg. In addition, the clearance in data set [16] turned out to be 17 mL/min/kg. Also, the Vd in data set [17] worked out at 1 L/kg. The molecule further came in with a Cmax in data set [2] of 3500 ng/mL. In addition, the half-life in [3] is 2 h. The time to peak (Tmax) in data set [4] was found to be 1 h. In data set [5], the AUC(0-t) at 8 h turned out to be 13000 ng·h/mL. The molecule further returned a bioavailability in data set [18] of 67%.
For the molecule `FC(F)(F)c1cccc2c1CCC1(CCN(c3ccc(-c4nnc(-c5cccnc5)o4)nn3)CC1)O2`, in data set [12], the pIC50 is under 5.00.
Consider `O=C(NCC(O)c1ccccc1)c1ccc(N2CCC3(CC2)CC(=O)c2ccccc2O3)nn1` (stereo not drawn), for which the pIC50 at Stearoyl-CoA desaturase [1] was 6.16; in data set [12] it was 7.30; in data set [13], 6.60.
